Compound activity deposited in PubChem by Broad Institute.
The list is not random: actives were taken first. Their share in the collection is about 2.2%.
PDI inh: PDI (human) enzyme inhibition; hit rate 0.052% among 350,000; inhibition, % at 10 µM; PDI insulin aggregation turbidity, A650, 90 min; P07237; AID 588391;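 active = mean inhibition across replicates of 30% or more, whatever share of single replicates reach that level; inconclusive = mean inhibition below 30% while every single replicate reaches 30%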
Target sequence (P07237 whole entry, looked up): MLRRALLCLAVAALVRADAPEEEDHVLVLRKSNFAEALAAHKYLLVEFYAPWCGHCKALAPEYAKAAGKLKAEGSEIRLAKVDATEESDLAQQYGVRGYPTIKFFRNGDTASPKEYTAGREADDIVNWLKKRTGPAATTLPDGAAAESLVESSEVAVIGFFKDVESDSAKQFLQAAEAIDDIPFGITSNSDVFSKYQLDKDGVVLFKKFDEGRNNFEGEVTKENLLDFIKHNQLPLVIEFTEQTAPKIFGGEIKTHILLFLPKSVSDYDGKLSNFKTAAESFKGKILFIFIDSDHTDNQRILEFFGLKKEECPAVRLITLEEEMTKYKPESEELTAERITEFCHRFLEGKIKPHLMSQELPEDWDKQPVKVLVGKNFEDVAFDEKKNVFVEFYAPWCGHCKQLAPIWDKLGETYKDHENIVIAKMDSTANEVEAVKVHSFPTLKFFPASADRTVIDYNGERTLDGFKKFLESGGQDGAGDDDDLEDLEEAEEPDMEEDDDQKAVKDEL
FN deposition inh: fibronectin deposition inhibition; AH1F fibroblasts, Alexa488-fibronectin deposition fluorescence, overnight; inhibition, % at 12.6 µM; hit rate 0.086% among 350,000; AID 743247;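 active = mean inhibition across replicates of 30% or more, regardless of how many single replicates reach that level; inconclusive = mean under 30% yet at least half of replicates reach 30%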;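 note: positive control wells lacked labelled fibronectin entirely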
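Schedule: 1 h cell adhesion before compound, then overnight fibronectin incubation; test system: AH1F fibroblast monolayer depositing Alexa488-labelled fibronectin into matrix; quantity: 10000 AH1F cells per well; probe or stimulus: fluorescent fibronectin at 24 nM final; signal: fluorescence, ex 485 nm, em 525 nm; evaluation: percent inhibition as loss of matrix-bound fibronectin fluorescence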
Env fusion inh: inhibitors of HIV Env-mediated cell fusion. AID 651610. HeLa-JRFL Env/CEM21 cell fusion, luciferase. hit rate 1.1% among 360,000. inhibition, % at 12.3 µM;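 active = mean replicate inhibition score of at least 50 and every replicate individually at or above 50; inconclusive = only one of the two criteria met; inactive = mean below 50 and not all replicates reaching 50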;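 note: 0% = plate neutral controls and 100% = maraviroc near 300 nM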
ERp5 block: blocks human ERp5 reductase activity on insulin | inhibition, % at 9.99 µM | ERp5 insulin aggregation, absorbance 650 nm, 90 min | AID 651711 | hit rate 0.05% among 350,000 | Q15084;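 active = mean replicate inhibition above about 25%, with every replicate also reaching it, limit read from the data, passing the limit was not always enough; inconclusive = only one of those two criteria met; inactive = neither criterion met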
Ecoli rRNA inh: inhibitors of bacterial rRNA selective over humanized ribosomes; E. coli WT GFP vs humanized-ribosome RFP mutants, fluorescence, 24 h; stronger effect = lower value; DMSO median 0, no signal -100; GFP signal change (wild-type ribosome), % (concentration not given with the values); hit rate 1.6% among 350,000;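 active = significant combined selectivity score with lowered wild-type GFP, culture density cut under 30%, mutant RFP and density less affected; inactive = any of these conditions unmet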
PvdQ inh: blocks Pseudomonas aeruginosa PvdQ acylase activity | purified PvdQ acylase, fluorescence plate reader | hit rate 0.063% among 340,000 | inhibition, % at 10 µM | AID 488965; in the data active = inhibition above about 30%, passing the limit was not always enough; inconclusive = no clear call, values can overlap the other calls;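 note: 0% = vehicle neutral wells and 100% = reference inhibitor wells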
AID977621: growth inhibition of wild-type GFP E. coli, dose response, H69 mutant RFP, cherry-pick; activity change, negative = inhibition at 50 µM; E. coli wild-type GFP strain growth, fluorescence, 24 h; 1,900 tested, under 10 active; shares compounds with Ecoli rRNA inh;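 active = Wild-type ribosome reporter drop at least double the humanized mutant ribosome reporter drop, growth loss under a set limit; inconclusive = no clear call, values can overlap the other calls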;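 note: wild-type GFP and H69 mutant RFP strains grown together 50/50 in each well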
AID977628: growth of wild-type and h24-humanized E. coli strains – h24 mutant RFP vs wild-type GFP, cherry-pick, dose response | shares compounds with Ecoli rRNA inh | E. coli WT GFP strain growth, fluorescence, 24 h | activity change, negative = inhibition at 50 µM | 1,900 tested, under 10 active;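 active = compound lowering the normal-ribosome reporter at least twice as much as the humanized-ribosome reporter, growth loss under a set limit; inconclusive = no clear call, values can overlap the other calls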;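 note: wild-type GFP and h24 humanized RFP strains co-cultured 1 to 1 per well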
An asterisk follows results filed as active; [ ] = dose if it differs, or a comment.

Screening COc1ccccc1-n1c(C)nnc1SCC(N)=O returned PDI inh -1.2, Env fusion inh 16.4 and PvdQ inh -5.9.
Screening Cc1ccc(C(OCC(O)CNC(C)c2ccccc2)c2ccccc2)cc1 (stereo unspecified) returned PDI inh 3.0, FN deposition inh -4.9, Env fusion inh 46.5, ERp5 block 3.1, Ecoli rRNA inh -41.2 and PvdQ inh -15.9.
Screening O=C(CSCc1ccc(Br)cc1)NCc1ccccn1 returned PDI inh 0.0, Env fusion inh -17.9, ERp5 block -0.7, Ecoli rRNA inh -19.4*, PvdQ inh -11.1, AID977621 1.89 and AID977628 0.689.
Screening O=C(O)c1cccc(Nc2cc(Cl)c3nonc3c2[N+](=O)[O-])c1 returned PDI inh 7.8, FN deposition inh 2.6, Env fusion inh -4.0, ERp5 block -1.3, Ecoli rRNA inh -13.2 and PvdQ inh -9.9.
Screening COC(=O)c1ccc(OS(=O)(=O)c2ccc(NC(C)=O)cc2)cc1 returned PDI inh 17.1, FN deposition inh -1.8, Env fusion inh 19.6, ERp5 block 2.8, Ecoli rRNA inh -21.4*, PvdQ inh 0.6 and AID977628 inconclusive.
Screening O=C(CSc1nc2ccccc2n1S(=O)(=O)c1cccc([N+](=O)[O-])c1)NCCc1ccccc1 returned PDI inh 7.1, FN deposition inh -6.3, Env fusion inh 73.1*, ERp5 block -10.9, Ecoli rRNA inh -32.6*, PvdQ inh -2.8, AID977621 -6.5 and AID977628 -8.42.
`COCc1nnc(NC(=O)c2ccc(S(=O)(=O)N3CCCC3)cc2)o1` gave PDI inh 10.6, FN deposition inh 6.4, Env fusion inh -17.9, ERp5 block 8.8, Ecoli rRNA inh -23.2*, PvdQ inh -2.5 and AID977621 -16.1.
For COc1ccccc1NC(=O)N1CCN(c2cccc(C(F)(F)F)c2)CC1 the results were PDI inh 3.2, FN deposition inh -5.0, Env fusion inh 4.2, ERp5 block 1.5, Ecoli rRNA inh -34.3 and PvdQ inh -4.2.
`O=C(Nc1ccc(F)c(Cl)c1)C1CC2CCC1C2` (stereo unspecified) gave PDI inh -4.8, FN deposition inh -6.5, Env fusion inh 12.2, ERp5 block 1.8, Ecoli rRNA inh -28.1*, PvdQ inh -9.2, AID977621 4.34 and AID977628 5.05.
For C[C@@H](NC(=O)C[C@H]1C[C@H]2c3cc(NS(C)(=O)=O)ccc3O[C@H]2[C@@H](CO)O1)c1ccccc1 the results were Env fusion inh -1.5[16.7 µM], ERp5 block -2.1 and Ecoli rRNA inh 4.7.
For CCOC(=O)CSc1nc(N)c(C#N)c(-c2cccs2)c1C#N the results were PDI inh -2.2 and PvdQ inh 4.6.
For CS(=O)(=O)c1ccc(Cl)c(NC(=O)COC(=O)c2c(Cl)cccc2Cl)c1 the results were PDI inh -6.3, FN deposition inh -3.1, Env fusion inh 24.1, ERp5 block 0.9, Ecoli rRNA inh -26.5*, PvdQ inh -16.3, AID977621 -5.11 and AID977628 -7.13.
For COc1ccccc1NC(=O)N1CCCCN2[C@@H](CO)[C@H](c3ccc(C#Cc4ccccc4)cc3)[C@@H]2C1 the results were ERp5 block 0.5, Ecoli rRNA inh -30.4* and AID977621 3.15.
`CCOc1ccccc1NC(=O)c1ccc(OCC)c([N+](=O)[O-])c1` gave PDI inh -4.1, FN deposition inh -1.9, Env fusion inh -9.5, ERp5 block -2.6, Ecoli rRNA inh 14.6 and PvdQ inh 1.1.
`O=C(CSCc1cnn(-c2ccccc2)c1-n1cccc1)NCc1cccnc1` gave PDI inh -6.3, FN deposition inh 3.1, Env fusion inh 15.0, ERp5 block 1.9, Ecoli rRNA inh -25.1*, PvdQ inh 15.0, AID977621 8.33 and AID977628 -2.9.
